Screens from PubChem BioAssay.
Shown are actives, neighbours in structure and some others; about 1.6% of the full set was active somewhere.
UHRF1 binding – blocks human UHRF1 binding to methylated DNA; Q96T88; UHRF1 binding to methylated oligo, TR-FRET; inhibition, % at 4.4 µM; 370,000 tested, 0.75% active; AID 687016; in the data active = inhibition above about 21%;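 also: UHRF1 SRA domain binding a hemimethylated CpG hairpin DNA probe; 0% = median of test compound wells and 100% = reference inhibitor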
LEDGF integ inh – blocks HIV-1 LEDGF/p75-dependent DNA integration | AID 743269 | 370,000 tested, 0.64% active | TR-FRET IN-LEDGF/p75 DNA integration, Eu/Cy5 | inhibition, % at 3.7 µM;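 active = inhibition above the screen-wide mean plus 3 SD, cut at about 13% in these data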;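 also: signal is the Cy5 over europium emission ratio at 671 and 618 nm; 0% = plate median of compound wells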
MBD2 DNA inh – MBD2-methylated oligo binding inhibition. inhibition, % at 4.4 µM. AID 686964. TR-FRET, MBD2 binding to methylated oligonucleotide. 370,000 tested, 0.31% active. Q9UBB5; in the data active = inhibition above about 13%
Target sequence (Q9UBB5 whole entry, looked up): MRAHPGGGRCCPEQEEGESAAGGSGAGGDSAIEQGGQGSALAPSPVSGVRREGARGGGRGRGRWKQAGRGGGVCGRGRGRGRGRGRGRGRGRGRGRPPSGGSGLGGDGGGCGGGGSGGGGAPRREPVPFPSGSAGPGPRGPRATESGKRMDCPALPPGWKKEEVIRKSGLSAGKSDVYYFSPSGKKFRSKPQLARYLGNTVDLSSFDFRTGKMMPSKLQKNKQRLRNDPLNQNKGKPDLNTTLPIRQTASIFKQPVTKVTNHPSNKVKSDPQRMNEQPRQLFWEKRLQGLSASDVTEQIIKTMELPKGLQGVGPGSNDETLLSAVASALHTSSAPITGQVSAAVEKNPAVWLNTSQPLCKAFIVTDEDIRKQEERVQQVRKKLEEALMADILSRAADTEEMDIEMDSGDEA
TDP2 absorb – blocks human TDP2 phosphodiesterase activity. O95551. recombinant TDP2, T5PNP hydrolysis, p-nitrophenol absorbance 415 nm. inhibition, % at 12.8 µM. 370,000 tested, 0.34% active. AID 720702;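 active = inhibition above the mean of all tested compounds plus 3 SD, set per campaign, cut at about 25% in these data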;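 also: 0% = DMSO with enzyme and 100% = buffer with substrate but no TDP2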
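Evaluation: % inhibition relative to enzyme-containing and enzyme-free wells. Material: recombinant human TDP2. Benchmarks: enzyme-free and DMSO wells. Timing: enzyme reaction with compound for 2 h at 37 °C. Compound dosing: 12.8 µM only. Measured by: p-Nitrophenol epi absorbance. Reagent: T5PNP substrate at 5 mM, a TopII-DNA adduct mimic. Replication: single well per compound.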
Starred values were filed as active, the others as inactive.

SMILES | UHRF1 binding | LEDGF integ inh | MBD2 DNA inh | TDP2 absorb
COc1cc2c[n+](C)c3c4ccccc4ccc3c2cc1OC | -5 | 4 | 66* | -1
CCCC(=O)Nc1cc(S(=O)(=O)N2CCOCC2)ccc1N1CCCCC1 | 3 | 3 | 1 | -7
Nc1c(/C=C2/C=CC(=O)C(O)=C2)c(=O)nc2sc(CC(=O)N3CCCCC3)nn12 | 26* | 16* | 6 | -13
CC(=O)N1CCc2cc(S(=O)(=O)CCC(=O)NCc3ccc(C)o3)ccc21 | 0 | 0 | -2 | -5
Cc1nn(-c2ccccc2)c2c1C(c1ccc(F)cc1F)C(C#N)=C(N)O2 (stereo not given) | 4 | 9 | -3 | 62*
O=C(NN=Cc1ccc2c(c1)OCO2)NN=Cc1ccc2c(c1)OCO2 | -2 | 4 | -7 | -2
CC(C)NCC(O)c1ccc(NS(C)(=O)=O)cc1 (stereo not given) | -2 | 2 | 2 | 7
NC(=O)N[C@@H](Cc1c[nH]c2ccccc12)C(=O)OCC(=O)N1CCCCC1 | 24* | -5 | 2 | 2
COC(=O)CC1OCC=C2CN3CCC45C6=CC(=O)C(=O)C([N+](=O)[O-])=C6NC4C1C2CC35 (stereo not given) | 20 | -3 | 16* | 68*
CCN(C[C@H]1N[C@@](Cc2ccccc2)(C(=O)OC)[C@H]2C(=O)N(C)C(=O)[C@@H]12)S(=O)(=O)c1ccc(OC(F)(F)F)cc1 | 21* | 2 | 2 | 6
CCC(C)NC(=O)CCc1nc2ccccc2n1-c1ccccc1 (stereo not given) | -1 | 1 | -3 | -11
CSc1cccc(N2CC(C(=O)N(Cc3nnc(-c4ccccc4Cl)o3)C3CC3)CC2=O)c1 (stereo not given) | 0 | 0 | 2 | -2
C1=CCC(/C=N/n2cnnc2)CC1 (stereo not given) | 0 | -2 | 3 | -12
Cc1cc(C(=O)COC(=O)c2cccc(O)c2)c(C)n1C1CC1 | 27* | 4 | 1 | -6
O=C(c1ccco1)c1cn(CC(=O)N2CCCC2)c2ccccc12 | -2 | -7 | -1 | 1
CC(C)(C)OC(=O)C[C@H]1C/C=C\C[C@H](CC(=O)N(CCO)Cc2ccccc2)C(=O)N[C@@H](Cc2ccccc2)COC1=O | -1 | -2 | 0 | 0
CC[C@@]1(C(=O)OC)N[C@H](CN(C)C(=O)Nc2ccc(F)cc2)[C@@H]2C(=O)N(C)C(=O)[C@@H]21 | 21* | -2 | 11 | 0
CC(C)C[C@H]1CNC(=S)N1CC1CCCN1C[C@H](Cc1ccc(O)cc1)N1C[C@H](Cc2ccccc2)N(CC2CCCCC2)C1=S (stereo not given in full) | -2 | -2 | -2 | 4
Cc1ccc(C(C)C)cc1OCC(=O)Nc1nnc(C2CC2)s1 | 27* | 1 | 4 | 9
Cn1nc(-c2ccc(Cl)cc2)cc1NC(=O)Nc1ccccc1 | -2 | -2 | 2 | -9
CC(O)CNC(=O)c1ccc(-c2nn(C)c(=O)c3ccccc23)cc1 (stereo not given) | 2 | 3 | 1 | -6
Cc1ccccc1OCC(=O)N/N=C/c1ccc([N+](=O)[O-])o1 | 2 | 0 | -2 | -9
O=[N+]([O-])c1cc(Cl)ccc1N1CCCC1 | 0 | -2 | -1 | -3
COc1cc(S(=O)(=O)NCc2ccncc2)c(OC)cc1Br | 2 | 2 | -3 | -12
CS(=O)(=O)N1CCc2ccccc2C1 | 1 | 1 | -4 | -7
SMILES | UHRF1 binding | LEDGF integ inh | MBD2 DNA inh | TDP2 absorb
Cc1ccnc(-n2c(C)cc(C=O)c2C)c1 | 23* | 4 | 4 | 0
CCC(=O)N(Cc1cc2cc(OC)ccc2[nH]c1=O)c1ccccc1OC | 2 | 0 | 0 | 0
Cc1cc(NS(=O)(=O)c2ccc(NC(=O)CSc3nc4ncc(Br)cc4[nH]3)cc2)nc(C)n1 | 39* | -6 | 3 | -3
O=C(NC1CCCCC1)C(c1ccc(Cl)cc1)N(C(=O)c1cnccn1)c1ccc2c(c1)OCO2 (stereo not given) | 22* | -1 | 11 | 0
O=C1NC(=O)/C(=C\c2ccc(Br)o2)S1 | 45* | 11 | 2 | 0
O=C(O)CCc1ccc(-c2ccccc2)n1Cc1ccco1 | 15 | 18* | 7 | 4
O=C(O)COc1ccc(/C=N/NC(=O)c2ccc(-c3csc(Nc4ccc(Cl)cc4)n3)cc2)cc1 | 21* | -2 | 10 | 2
O=[N+]([O-])c1ccc(-c2cnc(SC(c3ccccc3)c3ccccc3)[nH]2)cc1 | 45* | 2 | 3 | 5
O=S(=O)(Nc1cc(Sc2ncn[nH]2)c(O)c2ccccc12)c1ccccc1 | 11 | 34* | -4 | 71*
COc1ccc(OC)c(CNc2c(C=O)c(=O)[nH]c3ccccc23)c1 | 43* | 1 | -3 | 4
COc1ccc(OC)c(C2=CC(=O)C[C@H](c3ccc(F)cc3)C2)c1 | 4 | 4 | 0 | 8
O=C(NCC1CCCO1)c1cc(S(=O)(=O)N2CCOCC2)c(Cl)cc1Cl (stereo not given) | 23* | -1 | 2 | 3
CCOC(=O)N1CCN(C(=S)NC(=O)c2ccc(F)cc2)CC1 | -3 | -1 | 3 | 1
COc1ccc(/C=C2\SC(=S)N(CCCC(=O)Nc3ccc(C(=O)O)cc3)C2=O)cc1OC | 2 | 1 | 1 | -9
N#Cc1c(-c2ccncc2)c2c([nH]c1=O)-c1ccccc1OC2 | 10 | -1 | 3 | -4
CCO[C@@H]1OC(C(=O)Nc2ccccc2)=C[C@H](c2csc3ccccc23)[C@H]1CCCO | 1 | 1 | 1 | -1
CS(=O)(=O)c1ccc(Cl)c(NC(=O)CN2C(=O)C3CCCCC3C2=O)c1 (stereo not given) | 2 | 1 | 0 | 4
C1=CC2c3ccccc3NC(c3ccncc3)C2C1 (stereo not given) | -8 | 3 | -6 | 12
O=C(CN1CCOCC1)NNC(=O)c1ccc([N+](=O)[O-])cc1 | 0 | -1 | 7 | 1
COc1ccc(-n2c(N)c(C(=O)NCc3ccco3)c3nc4ccccc4nc32)cc1OC | 47* | 4 | -1 | -3
CCCCCn1c(=O)[nH]c2cc(C(=O)NCc3ccc4c(c3)OCO4)ccc2c1=O | 30* | -2 | 2 | -7
Cc1ccc(-n2c(-c3nn(C)cc3Cl)n[nH]c2=S)cc1 | 21* | 1 | 3 | -8
CC1(C)CC(=O)C=C(C#CC2CC2)C1 | 23* | -1 | 6 | 2
CCC(Sc1nc2ncnc(N)c2[nH]1)C(=O)O (stereo not given) | 21* | 0 | 2 | 0
CCOC(=O)C1CCCN(C(=O)c2ccc3c(c2)NC(=O)C(N2CCOCC2)S3)C1 (stereo not given) | -1 | 2 | 2 | 2
Cc1occc1-c1nnc(SCC(=O)Nc2nc(-c3ccccc3)cs2)o1 | -3 | 0 | -3 | 9
COc1ccc(CCNC(=O)c2cc3c(=O)n4ccccc4nc3n(CCCN3CCOCC3)c2=N)cc1 | 24* | 0 | -4 | -20
Cc1cccc(NC(=O)C2C3CCC4C(CCC32)C4(Cl)Cl)c1 (stereo not given) | 2 | 1 | 5 | -3
Cc1ccc(S(=O)(=O)N2CCCCC2)c2nsnc12 | 24* | 2 | 9 | 9
